In brackets after ≈: the same amount, converted by molar mass. Like-named read-outs stand apart in the source and are kept apart here.
Tests used:
pol β binding to DNA = pol β binding to DNA (Homo sapiens, UniProt P06746); test: Polymerase–DNA interaction, electrophoretic mobility shift assay, pol β; conditions: for inhibition of DNA binding to polymerase (EMSA): honokiol up to 200 μM, polymerase in excess of DNA
pol η binding to DNA = target: T1, pol η binding to DNA (Homo sapiens, UniProt Q9Y253); test: Polymerase–DNA interaction, electrophoretic mobility shift assay, pol η; conditions: native PAGE
T1 sequence (Q9Y253 1-713): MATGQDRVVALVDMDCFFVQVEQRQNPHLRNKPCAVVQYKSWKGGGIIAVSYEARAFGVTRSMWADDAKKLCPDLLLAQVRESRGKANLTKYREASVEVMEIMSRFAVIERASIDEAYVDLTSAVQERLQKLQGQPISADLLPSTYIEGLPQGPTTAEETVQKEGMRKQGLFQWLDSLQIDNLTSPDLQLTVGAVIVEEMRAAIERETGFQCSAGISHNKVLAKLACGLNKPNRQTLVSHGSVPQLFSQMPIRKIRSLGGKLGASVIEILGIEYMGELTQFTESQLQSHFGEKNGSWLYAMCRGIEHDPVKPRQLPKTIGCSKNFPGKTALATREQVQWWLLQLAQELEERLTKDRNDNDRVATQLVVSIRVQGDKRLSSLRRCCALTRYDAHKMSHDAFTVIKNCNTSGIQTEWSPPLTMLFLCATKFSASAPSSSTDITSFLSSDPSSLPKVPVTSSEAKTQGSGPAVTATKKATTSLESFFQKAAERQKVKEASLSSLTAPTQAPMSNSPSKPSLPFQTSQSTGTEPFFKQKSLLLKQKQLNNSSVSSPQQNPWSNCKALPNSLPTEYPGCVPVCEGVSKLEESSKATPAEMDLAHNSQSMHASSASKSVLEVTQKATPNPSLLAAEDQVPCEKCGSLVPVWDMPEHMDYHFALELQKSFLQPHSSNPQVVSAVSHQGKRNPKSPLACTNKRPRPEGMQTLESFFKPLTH

[1] = target: human DNA polymerase β (pol β) (Homo sapiens, UniProt P06746); test: Steady-state primer extension assay, pol β; assay type: biochemical
rats = conditions: dose of 100 mg/kg; cited from earlier work
[2] = tested on: HL60 promyelocytic leukemia cells; conditions: mice xenografted with HL60 promyelocytic leukemia cells; cited from earlier work
A549 cells = test: MTS assay of cell proliferation, A549; assay type: cell-based, human; conditions: A549, 24 h
Method in brief: (§1)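 Cells grown in DMEM with 10% FBS at 37 °C and 5% CO2. Plated at 5 × 10^3 per well, grown 24 h, then exposed 24 or 72 h to test compound alone or in pairs: 10 μM bleomycin-type or 250 μM alkylating agent added to the lignan, or 10 μM lignan added to either. DMSO 0.2% final; vehicle controls. MTS/PMS for 4 h; A492; cell-free background. Triplicate; IC50 fit, 95% CI.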

MCF7 cells = test: MTS assay of cell proliferation, MCF7; assay type: cell-based, human; conditions: for IC50: Homo sapiens; for −log(IC50) (95% CI): tested compound alone
Method in brief: as §1

KF(exo-) binding to DNA = KF(exo-) binding to DNA (Escherichia coli, UniProt P00582, D355A/E357A); test: Polymerase–DNA interaction, electrophoretic mobility shift assay, KF; parameters: species or system E. coli; conditions: native PAGE
pol β = pol β (Homo sapiens, UniProt P06746); test: Presteady-state burst kinetics; assay type: biochemical; conditions: modeling with a noncompetitive inhibition scheme (Figure S10)
UACC903 cells = test: MTS assay of cell proliferation, UACC903; assay type: cell-based, human; conditions: for IC50: Homo sapiens; for −log(IC50) (95% CI): tested compound alone
Method in brief: as §1

PANC1 cells = test: MTS assay of cell proliferation, PANC1; assay type: cell-based, human; conditions: for IC50: Homo sapiens; for −log(IC50) (95% CI): tested compound alone
Method in brief: as §1

[3] = cited from earlier work
[4] = Solubility limit of honokiol in polymerase buffer; assay type: physicochemical
[5] = target: T2, human DNA polymerase λ (pol λ) (Homo sapiens, UniProt Q9UGP5); test: Steady-state primer extension assay, pol λ; assay type: biochemical
T2 sequence (Q9UGP5 1-575): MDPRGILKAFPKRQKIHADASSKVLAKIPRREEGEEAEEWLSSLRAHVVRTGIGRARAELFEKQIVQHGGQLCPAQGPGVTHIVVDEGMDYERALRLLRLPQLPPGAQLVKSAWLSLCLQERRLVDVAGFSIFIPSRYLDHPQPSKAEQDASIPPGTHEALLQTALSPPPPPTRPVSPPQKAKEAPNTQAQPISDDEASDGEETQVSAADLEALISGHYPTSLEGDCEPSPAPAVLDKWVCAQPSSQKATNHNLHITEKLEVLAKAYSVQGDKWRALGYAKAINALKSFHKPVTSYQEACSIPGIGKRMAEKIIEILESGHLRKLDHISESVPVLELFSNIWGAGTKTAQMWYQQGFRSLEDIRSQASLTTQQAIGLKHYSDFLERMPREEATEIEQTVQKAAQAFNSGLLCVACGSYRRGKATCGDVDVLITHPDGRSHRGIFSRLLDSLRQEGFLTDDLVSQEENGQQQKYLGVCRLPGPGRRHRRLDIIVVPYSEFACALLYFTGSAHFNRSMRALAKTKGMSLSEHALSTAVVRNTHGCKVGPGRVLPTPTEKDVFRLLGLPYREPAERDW

[6] = target: DNA polymerase I from E. coli (Klenow fragment), Kf(exo-) (Escherichia coli, UniProt P00582, D355A/E357A); test: Steady-state primer extension assay, Kf; assay type: biochemical
[7] = eq 3, factor on Km/Ki, 95% confidence limits
[8] = eq 3, residual catalysis with HNL bound, 95% confidence limits

In the case of `C=CCc1ccc(O)c(-c2ccc(O)c(CC=C)c2)c1` [HNL, 2-(4-hydroxy-3-prop-2-enyl-phenyl)-4-prop-2-enyl-phenol], the Ki (pol β binding to DNA) is reported as over 500 µM, the “inhibition of DNA binding to polymerase (EMSA)” value (from here on “inhibition of DNA binding”) (pol β binding to DNA; listed as Honokiol) is reported as “does not inhibit DNA binding” and the “inhibition of DNA binding” value (pol β binding to DNA; listed as honokiol) is reported as “did not inhibit the binding of the DNA to the polymerase”. For the same molecule, the “inhibition of DNA binding” value (pol η binding to DNA) was “does not inhibit DNA binding”, the IC50 [1] was 0.6 µM and the Ki ([1]; Ki, hyperbolic mixed-type inhibition fit (eq 3), vs dCTP, 95% confidence limits) was 4 µM. The α [1, 7] was 0.55 (0.31, 0.79), the β [1, 8] was 0.20 (0.15, 0.25) and the “inhibition mechanism versus dCTP” value ([1]; steady-state kinetic analysis) was “mixed-type noncompetitive”. The “toxicity and side effects in rats” value (rats) was “nontoxic with no side effects”, the “prolonging life in xenografted mice” value [2] was “effective in prolonging life” and the “−log(IC50) (95% CI)” value (A549 cells; tested compound alone) was 4.6 (4.5, 4.8). For the same molecule, the IC50 (A549 cells; Homo sapiens, read-out: −log(IC50) (95% CI), A549, 24 h, tested compound alone (converted)) was 25.1 µM, the IC50 (MCF7 cells; MCF7, 24 h, read-out: −log(IC50) (95% CI), MCF7, 24 h, tested compound alone (converted)) was 20 µM and the IC50 (MCF7 cells; MCF7, 72 h, read-out: −log(IC50) (95% CI), MCF7, 72 h, tested compound alone (converted)) was 15.8 µM. For the same molecule, the “−log(IC50) (95% CI)” value (MCF7 cells; MCF7, 24 h) was 4.8 (4.7, 4.8), the “−log(IC50) (95% CI)” value (MCF7 cells; MCF7, 72 h) was 4.9 (4.8, 5.0) and the “inhibition of DNA binding” value (KF(exo-) binding to DNA) was “does not inhibit DNA binding”. The “honokiol off rate constant” value (pol β) was 0.16 s⁻¹, the IC50 (UACC903 cells; UACC-903, 24 h, read-out: −log(IC50) (95% CI), UACC903, 24 h, tested compound alone (converted)) was 25.1 µM and the IC50 (UACC903 cells; UACC-903, 72 h, read-out: −log(IC50) (95% CI), UACC903, 72 h, tested compound alone (converted)) was 15.8 µM. The “−log(IC50) (95% CI)” value (UACC903 cells; UACC903, 24 h) was 4.6 (4.47, 4.8), the “−log(IC50) (95% CI)” value (UACC903 cells; UACC903, 72 h) was 4.8 (4.65, 4.9) and the IC50 (PANC1 cells; PANC-1, 24 h, read-out: −log(IC50) (95% CI), PANC1, 24 h, tested compound alone (converted)) was 20 µM. The IC50 (PANC1 cells; PANC-1, 72 h, read-out: −log(IC50) (95% CI), PANC1, 72 h, tested compound alone (converted)) was 7.94 µM, the “−log(IC50) (95% CI)” value (PANC1 cells; PANC1, 24 h) was 4.6 (4.5, 4.8) and the “−log(IC50) (95% CI)” value (PANC1 cells; PANC1, 72 h) was 4.8 (4.7, 4.9). For the same molecule, the “crossing of blood–brain and blood–cerebrospinal fluid barriers” value [3] was “crosses the blood–brain and blood–cerebrospinal fluid barriers”, the solubility [4] was 200 µM (≈ 53.3 µg/mL) and the IC50 [5] was 0.8 µM. The Ki [5] was 8.3 µM, the α [5, 7] was 0.51 (0.24, 0.78) and the β [5, 8] was 0.07 (0.02, 0.12). The “inhibition mechanism versus dCTP” value ([5]; steady-state kinetic analysis) was “mixed-type noncompetitive”, the IC50 [6] was 80 µM and the Ki [6] was 26 µM. The α [6, 7] was 0.48 (0.23, 0.74), the β [6, 8] was 0.16 (0.09, 0.23) and the “inhibition mechanism versus dCTP” value ([6]; steady-state kinetic analysis) was “mixed-type noncompetitive”.
